The values below come from article PMC7848789 (SLAS discovery : advancing life sciences R & D, 2019).

The target in series [1] is HDAC1-NanoLuc fusion protein (Homo sapiens, UniProt Q13547). The series can be described thus: HDAC1 NanoBRET target engagement assay in HEK293T cells. Type of series: binding. To be noted: for Activity outcome in NanoBRET (HDAC1 engagement, displacement of SAHA tracer): HEK293T, 28.9 μM to 0.49 nM, active = CRC class 1 and 2 and AUC>100.
For a further series, the system named is HEK293T cells. The series can be described thus: CellTiter-Glo acute cell death counterscreen. It is filed as cell-based. To be noted: 1 hour; at the highest concentration tested of 45.8 μM. (Cellular ATP, detected with luciferase, serves as a proxy for viable cell number.)
The target in series [2] is Recombinant human HDAC1 enzyme (Homo sapiens, UniProt Q13547). The series can be described thus: HDAC-Glo I/II enzymatic assay. Type of series: biochemical. The settings on record: for Activity outcome in HDAC1 enzymatic HDAC-Glo I/II assay: qHTS, 11 concentrations, active = CRC class 1 and 2 and AUC>100.
Series [3] can be described thus: Fluorescence counterscreen. It is filed as physicochemical. The settings on record: excited at 450 nm, emission 500–750 nm; 610 nm channel of NanoBRET. The gist of the method: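 Cell-free scan: test compound pinned into wells of growth medium alone (final DMSO 0.28 %), no cells or tracer added. Wells excited at 450 nm and emission read every 10 nm across 500–750 nm to build a full spectrum, flagging intrinsic fluorescence near the 610 nm NanoBRET acceptor channel.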

Series [4] has as its system HDAC class I and II activity in HEK293T cells. Description: HDAC-Glo I/II cellular assay in HEK293T cells. Type of series: cell-based. To be noted: qHTS, 1 hour, active = CRC class 1 and 2 and AUC>100. On the technique in general: qHTS replaces the single test concentration by a dilution series.
Series [5] concerns HDAC class I and II activity in HeLa cells. Description: HDAC-Glo I/II cellular assay in HeLa cells. It is filed as cell-based. To be noted: qHTS; 1 hour; active = CRC class 1 and 2 and AUC>100.
The subject of the next series is isolated HDAC1. To be noted: read-out: reported IC50 against isolated HDAC1; cited from earlier work.

Each structure is given as a SMILES string. Where two headings read alike, the source gives them in different places.

Sequence of Recombinant human HDAC1 enzyme (Q13547 whole entry): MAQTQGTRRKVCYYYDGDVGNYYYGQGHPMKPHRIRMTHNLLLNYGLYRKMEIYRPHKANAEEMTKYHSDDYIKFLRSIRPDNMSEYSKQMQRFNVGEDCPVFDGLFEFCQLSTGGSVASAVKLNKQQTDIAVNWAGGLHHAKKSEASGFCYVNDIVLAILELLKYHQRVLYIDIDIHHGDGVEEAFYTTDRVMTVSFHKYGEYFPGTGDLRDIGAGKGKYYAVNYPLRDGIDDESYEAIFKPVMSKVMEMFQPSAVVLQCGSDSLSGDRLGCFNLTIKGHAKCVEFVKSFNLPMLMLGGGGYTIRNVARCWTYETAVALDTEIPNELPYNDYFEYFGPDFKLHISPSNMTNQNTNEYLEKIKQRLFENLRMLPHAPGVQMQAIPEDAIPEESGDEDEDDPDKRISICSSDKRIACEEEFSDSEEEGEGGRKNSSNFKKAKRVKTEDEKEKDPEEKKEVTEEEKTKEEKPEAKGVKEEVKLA
Sequence of HDAC1-NanoLuc fusion protein (Q13547 whole entry, the tested form may be a part): as the sequence (Q13547 whole entry) above

Take `O=C(Nc1cccc(Cl)c1)Nc1ncc(CCNc2ncnc3ccsc23)s1` [SNS-314]: in series [1], the IC50 – broadly, the point on the concentration scale where inhibition reaches its midpoint – is 0.549 µM and the “Activity outcome in NanoBRET (HDAC1 engagement, displacement of SAHA tracer)” value is on record as “engagement”. Besides, the “Acute effect on HEK293T cell viability (CellTiter-Glo)” value with HEK293T cells is listed as “acute cell death”.

`Nc1ccc2c(c1)CN1C(=O)c3ccccc3C1=N2` [Daniquidone]: the IC50 in series [2] stood at 2.1 ± 0.6 µM. In addition, the Emax in series [2] (read-out: % Efficacy, HDAC-Glo: HDAC1) was 92%. The Intrinsic fluorescence entry in series [3] is listed as “fluorescence over the 500–750 nm range”.

`CCS(=O)(=O)N1CCN(c2ccc(Nc3ncc(C(N)=O)c(NC4CC4)n3)cc2)CC1` [Cerdulatinib]: in the series with HEK293T cells, the “Acute effect on HEK293T cell viability (CellTiter-Glo)” value was “reduced HEK293T cell viability”.

As for `C=C1CN(Cc2ccc(C(=O)Nc3ccccc3N)cc2)C(=O)c2ccccc21` [MI 192], the “Activity outcome in HDAC1 enzymatic HDAC-Glo I/II assay” value in series [2] is “active”. The IC50 in series [2] (read-out: IC50 in the enzymatic assay (HDAC1), HDAC-Glo I/II, Epigenetic-Focused collection) is 0.08 µM; in the series on isolated HDAC1, 4.8 µM. The “Activity outcome in HEK293T cellular HDAC-Glo I/II assay” value in series [4] is recorded as “relatively weak activity (below the activity cutoff)”. Further, the “Activity outcome in HeLa cellular HDAC-Glo I/II assay” value in series [5] is on record as “relatively weak activity (below the activity cutoff)”. Besides, the “Activity outcome in NanoBRET (HDAC1 engagement, displacement of SAHA tracer)” value in series [1] is recorded as “engage HDAC1 in cells”.

Turning to `Cc1ccc(NC(=O)CCCCCC(=O)Nc2ccccc2N)cc1` [TC-H-106], the “Activity outcome in HDAC1 enzymatic HDAC-Glo I/II assay” value in series [2] is listed as “active”. Moreover, the “Activity outcome in HEK293T cellular HDAC-Glo I/II assay” value was “relatively weak activity (below the activity cutoff)” in series [4] and “either inactive or did not pass the activity cutoff” in series [4] (listed as TC-H 106). Moreover, the “Activity outcome in HeLa cellular HDAC-Glo I/II assay” value in series [5] is listed as “relatively weak activity (below the activity cutoff)”.

As for `Nc1ccccc1NC(=O)c1ccc(CNC(=O)OCc2cccnc2)cc1` [Entinostat], the “Activity outcome in HDAC1 enzymatic HDAC-Glo I/II assay” value in series [2] is “active”. In series [4], the “Activity outcome in HEK293T cellular HDAC-Glo I/II assay” value is given as “relatively weak activity (below the activity cutoff)”. Also, in series [5], the “Activity outcome in HeLa cellular HDAC-Glo I/II assay” value is recorded as “relatively weak activity (below the activity cutoff)”.

Consider `Nc1cc(F)ccc1NC(=O)c1ccc(CNC(=O)/C=C/c2cccnc2)cc1` [Chidamide], for which the “Activity outcome in HDAC1 enzymatic HDAC-Glo I/II assay” value in series [2] was “active”. The “Activity outcome in HEK293T cellular HDAC-Glo I/II assay” value in series [4] was “relatively weak activity (below the activity cutoff)”. The “Activity outcome in HeLa cellular HDAC-Glo I/II assay” value in series [5] is “relatively weak activity (below the activity cutoff)”.
